This passage reports Ki results from ChEMBL document CHEMBL1154674, “Synthesis and evaluation of three 18F-labeled aminophenylbenzothiazoles as amyloid imaging agents” (J Med Chem, 2009).

Molecules are shown by their SMILES.

The target of the test is Amyloid-beta precursor protein (Homo sapiens, UniProt P05067). As to the kind of experiment: Displacement of [125I]IMPY from beta-amyloid plaques in Alzheimer's disease patient brain homogenate. Format: tissue-based. A digest of the protocol: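 Test compound was added at 10^-5–10^-10 M, serially diluted in PBS containing 0.1% BSA. Nonspecific binding was defined with 600 nM unlabeled IMPY. Incubation was 37 °C for 2 h, followed by GF/B vacuum filtration, PBS washes and γ counting. Ki came from nonlinear regression.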
(In general: Loss of bound radioactivity is the signal in a displacement assay; it reports binding, not function.)

Sequence of Amyloid-beta precursor protein (P05067 whole entry): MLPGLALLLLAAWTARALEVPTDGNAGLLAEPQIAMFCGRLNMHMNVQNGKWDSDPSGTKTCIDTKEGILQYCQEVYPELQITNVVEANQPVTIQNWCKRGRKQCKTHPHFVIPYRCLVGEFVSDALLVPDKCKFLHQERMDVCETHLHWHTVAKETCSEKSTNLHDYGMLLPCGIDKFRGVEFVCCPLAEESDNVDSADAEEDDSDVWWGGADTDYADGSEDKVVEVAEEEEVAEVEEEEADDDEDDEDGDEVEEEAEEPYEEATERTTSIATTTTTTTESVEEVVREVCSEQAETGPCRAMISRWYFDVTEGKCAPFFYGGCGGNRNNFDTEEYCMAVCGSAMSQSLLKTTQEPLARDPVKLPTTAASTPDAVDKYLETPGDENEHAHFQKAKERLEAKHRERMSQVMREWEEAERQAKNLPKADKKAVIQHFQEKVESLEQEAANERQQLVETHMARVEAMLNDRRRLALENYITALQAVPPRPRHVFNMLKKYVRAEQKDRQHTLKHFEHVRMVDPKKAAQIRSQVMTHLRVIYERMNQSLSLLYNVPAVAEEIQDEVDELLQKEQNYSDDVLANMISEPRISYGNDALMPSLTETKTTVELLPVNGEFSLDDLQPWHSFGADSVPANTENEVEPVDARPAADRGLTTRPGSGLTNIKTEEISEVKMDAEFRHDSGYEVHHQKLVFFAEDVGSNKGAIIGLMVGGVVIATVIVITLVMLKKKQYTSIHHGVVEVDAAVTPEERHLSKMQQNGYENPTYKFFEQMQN

For `CNc1ccc2nc(-c3ccc(F)cc3)sc2c1`, the Ki – broadly, a measure of affinity in units of concentration, obtained from inhibition or displacement – turned out to be 4.1 nM.
The figure for `CN(C)c1ccc2nc(-c3ccc(F)cc3)sc2c1` is 3.8 nM.
